Reference: publication PMC5424638 (Biomolecules & Therapeutics, 2016)

Columns and labels:
CVB3-induced myocarditis = assay: CVB3-induced viral myocarditis mouse model, cardiac pathological score; format: in vivo, BALB/c mice; conditions: for Pathological score (grade): day 7, n=10; for Myocardial damage compared with the infected control (model) group: 20, 40 and 60 mg/kg, day 7
Summary of the method: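 Four-week-old male BALB/c mice (n=10/group, pathogen-free) received CVB3 i.p. at 100xTCID50 in 0.1 ml RPMI 1640. From day 2, interferon alpha was given i.p. once daily, and test compound at 20, 40 or 60 mg/kg was given by oral gavage in 0.5% CMC-saline. On day 7, ventricles were formalin-fixed, paraffin-embedded, cut at 4 µm and H&E stained. Inflamed fraction of the section (eyepiece grid, x200) was graded 0–4 (<25%, 25–50%, 50–75%, >75%).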

CVB3 (Nancy strain) = assay: Anti-viral activity assay in CVB3-infected cardiomyocytes; format: cell-based, coxsackievirus B3; conditions: for IC50: Enterovirus B, CVB3, Cardiomyocyte, 72 h; for TI (TC50/IC50): cardiomyocytes
Summary of the method: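 Neonatal rat cardiomyocytes grown to confluence (about 1x10^4 cells/well) were infected with CVB3 (Nancy strain, 100 TCID50) for 2 h in six replicates. Cells were washed three times with PBS, then exposed to serial dilutions of test compound for 72 h. XTT plus phenazine methosulfate was added for 2 h, and OD was read at 450 nm (reference 690 nm). Inhibition was (ODtv−ODcv)/(ODcd−ODcv)x100, giving IC50 and TI (TC50/IC50).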

[1] = 24 h stability in blood at room temperature; format: in vitro ADME, rat; conditions: unpublished data
[2] = Pharmacokinetics in rats after single oral administration; format: in vivo, rat; conditions: single oral dose 20 mg/kg, preliminary, unpublished data
CVB3 = assay: Virus titration from heart homogenate of CVB3-infected mice; format: in vivo, BALB/c mice; conditions: day 7, n=10
[3] = tested on: neonatal rat cardiomyocytes; assay: Cytotoxicity assay; format: cell-based; conditions: for 50% toxic concentration (CC50) fold higher than in the cinnamaldehyde group: cardiomyocytes
Summary of the method: (§1)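 Ventricles from 1–3-day-old Sprague-Dawley rats were digested with 0.05% collagenase II/0.05% trypsin at 37°C, pre-plated 1.5 h to remove nonmyocytes, and cultured 3 days in DMEM/10% FBS. Cells were exposed to test compound at 0.01–1000 µM for 72 h (final DMSO ≤0.05%). MTT was added for 4 h at 37°C and absorbance read at 570 nm. TC50 (50% viability loss vs untreated) came from at least three dose-response curves.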

Cytotoxicity assay = format: cell-based, rat; conditions: Sprague-Dawley, rat, primary neonatal rat cardiomyocytes
Summary of the method: as §1

[4] = ref Yuan et al., 1992; cited from earlier work
IL-6 mRNA = IL-6 mRNA expression in CVB3-infected cardiomyocytes; format: cell-based, rat; conditions: 10 μM, 12 h
Summary of the method: (§2)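 Neonatal rat cardiomyocytes were infected with CVB3 and then incubated with 10 µM test compound. Cytokine mRNA expression in the cells was measured by real-time PCR after 12 h. Data are given as mean ± SD.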

IL-6 [5] = assay: IL-6 level in culture supernatant of CVB3-infected cardiomyocytes; format: cell-based, rat; conditions: 10 μM, 72 h; viral control 337.46 ± 29.22
IL-1β mRNA = IL-1β mRNA expression in CVB3-infected cardiomyocytes; format: cell-based, rat; conditions: 10 μM, 12 h
Summary of the method: as §2

TNF-α [6] = assay: TNF-α level in culture supernatant of CVB3-infected cardiomyocytes; format: cell-based, rat; conditions: 10 μM, 72 h; viral control 80.12 ± 8.40
IL-6 [7] = assay: IL-6 protein expression in CVB3-infected cardiomyocytes; format: cell-based, rat; conditions: 10 μM, 24 h
Summary of the method: (§3)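 CVB3-infected neonatal rat cardiomyocytes were treated with 10 µM test compound for 24 h. Whole-cell lysates (equal protein) were run on 15% SDS-PAGE and transferred to nitrocellulose. Membranes were blocked in 5% skimmed milk for 2 h at room temperature, probed with cytokine and GAPDH antibodies overnight at 4°C, then with HRP secondary for 1 h, and detected by chemiluminescence. Bands were expressed as ratio to GAPDH (n=3, mean ± SD).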

TNF-α mRNA = TNF-α mRNA expression in CVB3-infected cardiomyocytes; format: cell-based, rat; conditions: 10 μM, 12 h
Summary of the method: as §2

IL-1β [8] = assay: IL-1β level in culture supernatant of CVB3-infected cardiomyocytes; format: cell-based, rat; conditions: 10 μM, 72 h; viral control 163.64 ± 19.75
TNF-α [9] = assay: TNF-α protein expression in CVB3-infected cardiomyocytes; format: cell-based, rat; conditions: 10 μM, 24 h
Summary of the method: as §3

IL-1β [10] = assay: IL-1β protein expression in CVB3-infected cardiomyocytes; format: cell-based, rat; conditions: 10 μM, 24 h
Summary of the method: as §3

Stability in blood [1] | Time at which peak concentration was achieved after oral administration [2] | Compound | Pathological score (grade) (CVB3-induced myocarditis; 20 mg/kg/day, oral gavage) | Pathological score (grade) (CVB3-induced myocarditis; 40 mg/kg/day) | Pathological score (grade) (CVB3-induced myocarditis; 60 mg/kg/day, oral gavage) | Myocardial damage compared with the infected control (model) group (CVB3-induced myocarditis) | IC50 (CVB3 (Nancy strain)) [µM] | TI (TC50/IC50) (CVB3 (Nancy strain)) | Viral titers (CVB3; 20 mg/kg/day, oral gavage) [Log TCID50/mg] | Viral titers (CVB3; 40 mg/kg/day) [Log TCID50/mg] | 50% toxic concentration (CC50) fold higher than in the cinnamaldehyde group [3] [fold] | CC50 at 72 h (Cytotoxicity assay) [µM] | IL-6 mRNA expression (IL-6 mRNA) | IL-1β mRNA expression (IL-1β mRNA) | CVB3-mediated IL-6 expression (Western blot) (IL-6 [7]) | TNF-α mRNA expression (TNF-α mRNA) | CVB3-mediated TNF-α expression (Western blot) (TNF-α [9]) | CVB3-mediated IL-1β expression (Western blot) (IL-1β [10]) | other results
stable for 24 h | about 1.2 h | O=C/C=C/c1ccc(Cl)cc1 [Compound 2, (E)-3-(4-chlorophenyl) acrylaldehyde] | 2.85 ± 0.70 | 2.85 ± 0.70 | 2.75 ± 0.60 | no significant difference | 2110 | 3.31 | 3.30 ± 0.48 | 3.20 ± 0.63 | 7114 | 6970 | – | – | – | – | – | – | Viral titers (CVB3; 60 mg/kg/day, oral gavage): 3.10 ± 0.57 Log TCID50/mg; CC50 ([3]; neonatal rat cardiomyocytes, 0.01–1000 μM, 72 h, MTT, called TC50 in methods): no obvious cytotoxicity
stable for 24 h | ~2.1 h | O=C/C(Br)=C/c1ccc(Cl)cc1 [Compound 5, (Z)-2-bromo-3-(4-chlorophenyl) acrylaldehyde] | 1.95 ± 0.40 | 1.75 ± 0.60 | 1.30 ± 0.50 | significantly reduced | 2.12 ± 0.37 | 40.42 | 2.80 ± 0.42 | – | 87 | 85.7 ± 7.63 | inhibited | inhibited | markedly diminished | inhibited | markedly diminished | markedly diminished | IL-6 level in culture supernatant (IL-6 [5]): 232.80 ± 19.62 pg/mL; TNF-α level in culture supernatant (TNF-α [6]): 43.60 ± 4.77 pg/mL; IL-1β level in culture supernatant (IL-1β [8]): 112.72 ± 13.60 pg/mL
stable for 24 h | ~3.3 h | Cc1ccc(/C=C(\Br)C=O)cc1 [Compound 4, (Z)-2-bromo-3-p-tolylacrylaldehyde] | 2.80 ± 0.70 | 2.10 ± 0.60 | 1.90 ± 0.60 | significantly reduced | 11.4 ± 2.22 | 3.39 | 3.10 ± 0.74 | 2.90 ± 0.57 | 39 | 38.6 ± 4.89 | inhibited | inhibited | markedly diminished | inhibited | markedly diminished | markedly diminished | –

The next lines start with the molecule.

Compound | Stability in blood [1] | Time at which peak concentration was achieved after oral administration [2] | Pathological score (grade) (CVB3-induced myocarditis; 20 mg/kg/day, oral gavage) | Pathological score (grade) (CVB3-induced myocarditis; 40 mg/kg/day) | Pathological score (grade) (CVB3-induced myocarditis; 60 mg/kg/day, oral gavage) | Myocardial damage compared with the infected control (model) group (CVB3-induced myocarditis) | IC50 (CVB3 (Nancy strain)) [µM] | TI (TC50/IC50) (CVB3 (Nancy strain)) | Viral titers (CVB3; 20 mg/kg/day, oral gavage) [Log TCID50/mg] | Viral titers (CVB3; 40 mg/kg/day) [Log TCID50/mg] | 50% toxic concentration (CC50) fold higher than in the cinnamaldehyde group [3] [fold] | CC50 at 72 h (Cytotoxicity assay) [µM] | IL-6 mRNA expression (IL-6 mRNA) | IL-1β mRNA expression (IL-1β mRNA) | CVB3-mediated IL-6 expression (Western blot) (IL-6 [7]) | TNF-α mRNA expression (TNF-α mRNA) | CVB3-mediated TNF-α expression (Western blot) (TNF-α [9]) | CVB3-mediated IL-1β expression (Western blot) (IL-1β [10]) | other results
O=CC=Cc1ccccc1 [Cinnamaldehyde, 3-phenyl-2-propenal, reference compound] | – | – | – | 2.40 ± 0.50 | – | – | 24.2 ± 4.77 | 0.04 | – | 2.80 ± 0.63 | – | 0.98 ± 0.12 | – | – | – | – | – | – | Half-life in rat blood [4]: 4 min
Cc1ccc(/C=C/C=O)cc1 [Compound 1, (E)-3-p-tolylacrylaldehyde] | – | – | – | – | – | – | – | – | – | – | – | 3.96 ± 0.29 | – | – | – | – | – | – | –
COc1ccc(/C=C/C=O)cc1 [Compound 3, (E)-3-(4-methoxyphenyl)acrylaldehyde] | – | – | – | – | – | – | – | – | – | – | – | 7.88 ± 0.82 | – | – | – | – | – | – | –
